# According to paper PMC6511231 (Cell reports, 2018):
# Entries after “also recorded” stand apart in the source; their conditions may differ. Read-outs that look alike come from different tables or passages of the source.
# Legend:
# [1] = biological target: T1, mouse LIN28Δ, mouse TUT4 and pre-let-7g (Mus musculus, UniProt Q8K3Y3); test: LIN28-mediated let-7 oligouridylation assay; assay type: biochemical; conditions: for Inhibition of LIN28-mediated oligouridylation: 40 μM compound, 37°C, denaturing PAGE
# T1 sequence (Q8K3Y3 16-184): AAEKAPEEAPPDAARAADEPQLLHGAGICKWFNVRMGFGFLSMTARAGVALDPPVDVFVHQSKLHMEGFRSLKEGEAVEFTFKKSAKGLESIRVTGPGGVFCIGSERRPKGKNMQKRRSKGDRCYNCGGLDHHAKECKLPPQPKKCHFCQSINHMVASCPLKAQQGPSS
# T1 sequence (B2RX14 230-1424 partner): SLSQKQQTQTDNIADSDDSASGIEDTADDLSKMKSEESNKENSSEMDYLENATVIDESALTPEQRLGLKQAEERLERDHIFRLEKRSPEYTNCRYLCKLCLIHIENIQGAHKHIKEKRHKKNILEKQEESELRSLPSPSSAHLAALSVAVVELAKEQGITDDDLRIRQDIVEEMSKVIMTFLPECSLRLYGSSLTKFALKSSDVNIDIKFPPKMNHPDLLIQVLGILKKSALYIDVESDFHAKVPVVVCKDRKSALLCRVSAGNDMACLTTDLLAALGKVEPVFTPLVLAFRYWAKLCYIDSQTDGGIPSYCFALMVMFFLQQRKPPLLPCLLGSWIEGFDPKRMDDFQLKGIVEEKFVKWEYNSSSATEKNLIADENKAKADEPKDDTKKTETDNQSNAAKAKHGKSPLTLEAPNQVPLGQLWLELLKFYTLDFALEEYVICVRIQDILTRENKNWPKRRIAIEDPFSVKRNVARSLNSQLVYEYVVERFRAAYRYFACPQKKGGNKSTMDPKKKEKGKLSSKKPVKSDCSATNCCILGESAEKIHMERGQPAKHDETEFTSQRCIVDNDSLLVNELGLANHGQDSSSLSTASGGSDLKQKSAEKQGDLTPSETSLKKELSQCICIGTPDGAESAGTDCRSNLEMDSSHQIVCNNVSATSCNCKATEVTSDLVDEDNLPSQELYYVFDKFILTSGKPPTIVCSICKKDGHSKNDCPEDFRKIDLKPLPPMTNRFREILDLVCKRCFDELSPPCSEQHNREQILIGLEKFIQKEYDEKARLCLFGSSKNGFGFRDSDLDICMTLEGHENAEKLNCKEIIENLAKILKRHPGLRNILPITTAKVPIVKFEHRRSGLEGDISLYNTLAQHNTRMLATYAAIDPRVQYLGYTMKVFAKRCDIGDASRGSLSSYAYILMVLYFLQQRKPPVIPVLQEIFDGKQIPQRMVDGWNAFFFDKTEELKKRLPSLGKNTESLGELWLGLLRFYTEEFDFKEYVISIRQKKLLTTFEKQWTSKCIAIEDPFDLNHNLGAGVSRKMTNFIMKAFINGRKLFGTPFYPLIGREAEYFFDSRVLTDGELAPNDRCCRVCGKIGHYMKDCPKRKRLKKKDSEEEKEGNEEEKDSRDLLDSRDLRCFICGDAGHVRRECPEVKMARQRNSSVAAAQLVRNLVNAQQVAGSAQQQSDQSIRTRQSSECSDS
# In short: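 Mouse LIN28A, mouse TUT4 (230–1424) and in vitro-transcribed, T4 PNK-radiolabelled pre-let-7g were incubated with test compound (40 μM screen; 80 μM follow-up) for 40 min at 37°C. Buffer: 20 mM Tris 7.5, 5% glycerol, 6 mM MgCl2, 6 mM DTT, 50 μM ZnCl2, 40 mM KCl, 200 μM UTP. Reactions were stopped with EDTA/SDS/proteinase K (50°C, 30 min) and run on denaturing PAGE. RNA and DMSO served as controls.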
# [2] = system: LIN28-expressing mouse embryonic stem cells; test: Toxicity to mouse embryonic stem cells; assay type: cell-based
# [3] = biological target: mouse LIN28Δ:preE-let-7d complex (Mus musculus, UniProt Q8K3Y3); test: HSQC spectroscopy; assay type: binding; conditions: 15N-labeled mouse LIN28Δ with unlabeled preE-let-7d
# [4] = system: HeLa cells that do not express LIN28; test: Toxicity to HeLa cells; assay type: cell-based, human
# HeLaLIN28A = test: let-7-sensitive dual luciferase reporter assay, HeLaLIN28A; assay type: cell-based, human; conditions: 100 μM or higher concentrations, 48 hr
# In short: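 A HeLa clone stably expressing low-level FLAG-LIN28A plus the 8×let-7 Renilla/firefly dual-luciferase sensor was treated 48 hr with vehicle (DMSO) or test compound at the indicated concentrations. Dual luciferase activity was then assayed, with firefly as internal control. Runs used 3 or 5 biological replicates; Student's t test against vehicle.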
# Solubility in solution = assay type: physicochemical; conditions: water / solution
# LIN28Δ [5] = biological target: T2, LIN28Δ (human, UniProt Q9H9Z2 16-187); test: competition
# T2 sequence: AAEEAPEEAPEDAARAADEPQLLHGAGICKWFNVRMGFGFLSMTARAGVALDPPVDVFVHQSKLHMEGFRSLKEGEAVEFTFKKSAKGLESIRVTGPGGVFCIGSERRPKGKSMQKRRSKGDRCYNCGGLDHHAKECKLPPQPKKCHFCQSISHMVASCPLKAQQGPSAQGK
# LIN28ΔY140A = biological target: T3, LIN28ΔY140A (human, UniProt Q9H9Z2 16-187, Y140A); test: fluorescence polarization
# T3 sequence: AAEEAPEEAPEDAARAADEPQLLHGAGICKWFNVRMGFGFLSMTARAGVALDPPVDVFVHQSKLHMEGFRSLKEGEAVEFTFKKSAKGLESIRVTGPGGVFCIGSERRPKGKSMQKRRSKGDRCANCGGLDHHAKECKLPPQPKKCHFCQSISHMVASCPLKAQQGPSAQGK
# LIN28ΔF73A [6] = biological target: T4, LIN28ΔF73A (human, UniProt Q9H9Z2 16-187, F73A); test: fluorescence polarization
# T4 sequence: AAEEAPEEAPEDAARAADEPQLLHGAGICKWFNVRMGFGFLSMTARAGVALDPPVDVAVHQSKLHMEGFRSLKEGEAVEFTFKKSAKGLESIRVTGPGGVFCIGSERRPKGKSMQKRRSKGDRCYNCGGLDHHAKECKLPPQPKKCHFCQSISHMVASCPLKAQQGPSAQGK
# LIN28ΔF73A/Y140A = biological target: T5, LIN28ΔF73A/Y140A (human, UniProt Q9H9Z2 16-187, F73A;Y140A); test: fluorescence polarization
# T5 sequence: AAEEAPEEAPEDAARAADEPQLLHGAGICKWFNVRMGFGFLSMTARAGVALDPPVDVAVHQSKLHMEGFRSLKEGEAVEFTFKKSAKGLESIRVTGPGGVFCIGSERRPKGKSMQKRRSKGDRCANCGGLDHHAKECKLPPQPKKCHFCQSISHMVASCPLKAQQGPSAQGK
# LIN28Δ [7] = biological target: T2, LIN28Δ; test: fluorescence polarization
# LIN28ΔF73A [8] = biological target: T4, LIN28ΔF73A; test: competition
# LIN28Δ [9] = biological target: T2, LIN28Δ; test: competition; remark: listed apart in the source
molecule,measurement,setting,value
CC1(C)C(=O)N=C2C1=C(O)C(=O)c1ccccc12 [BVT-948],Inhibition of LIN28-mediated oligouridylation,[1],completely inhibited
c1ccc(CN(CCN(Cc2ccccn2)Cc2ccccn2)Cc2ccccn2)nc1 [TPEN],Toxicity,[2],shows toxicity
same,HSQC peak intensity changes,[3],a number of peaks had significant reduction in intensity
same,Inhibition of LIN28-mediated oligouridylation,[1],completely inhibited
same,Toxicity,[4],shows toxicity
"C=CC(C)(C)c1[nH]c2ccccc2c1C1=C(O)C(=O)C(c2c[nH]c3c(CC=C(C)C)cccc23)=C(O)C1=O [DAQ-B1, demethylasterriquinone B1]",Inhibition of LIN28-mediated oligouridylation,[1],completely inhibited
Cc1cc2c(C(C)C)c(O)c(O)c(C=O)c2c(O)c1-c1c(C)cc2c(C(C)C)c(O)c(O)c(C=O)c2c1O [Gossypol],Inhibition of LIN28-mediated oligouridylation,[1],completely inhibited
CNc1cncc(C(=O)O)c1 [5-(methylamino)nicotinic acid],Inhibition of LIN28-mediated let-7 oligouridylation,"[1]; 80 μM, compared to DMSO negative control",weak activities
same,Relative Renilla luciferase activity,HeLaLIN28A,significant reduction of the relative Renilla luciferase activity; also recorded: weak activities
O=C1C=CC(=NS(=O)(=O)c2ccc(C(=O)O)cc2)C=C1 [LI20],Solubility,Solubility in solution,poor solubility in solution
same,Inhibition of LIN28-mediated oligouridylation,[1],completely inhibited
GGGGUAGUGAUUUUACCCUGUUUA (structured_RNA) [CSD-binding riboprobe],IC50,LIN28Δ [5],157 nM
GGGGUAGUGAUUUUACCCUGUUUAGGAGAU (structured_RNA) [preE-let-7f-1-FAM],Kd,LIN28ΔY140A,78.5 nM
same,Kd,LIN28ΔF73A [6],72.4 nM
same,Kd,LIN28ΔF73A/Y140A,589 nM
same,Kd,LIN28Δ [7],28.5 nM
UAGGAGA (ssRNA) [ZKD-binding riboprobe UAGGAGA],IC50,LIN28ΔF73A [8],1200 nM
same,IC50,LIN28Δ [9],3500 nM
GGGGUAGUGAUUUUACCCUGUUUAGGAGAU (structured_RNA) [preE-let-7f-1 unlabeled],IC50,LIN28Δ [5],44 nM
